Calls of active or inactive are those of the source. The calls are words filed in the database; no cut-off is given here.
System: Mus musculus
Assay: Compound was tested for antileukemic activity in P388 leukemia mice when administered a dose of 100 mg/kg/day; IA means inactive
Type: functional, organism-based
Summary of the method: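 BDF1 male mice, eight per group, implanted ip with 10⁶ P388 leukemia cells. Drug given ip in 0.5 mL saline. Schedules varied between groups; the 100 mg/kg/day regimen was dosed qd 1-9.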

SMILES: Nc1ncnc2c1ncn2[C@@H]1C[C@H](CO)[C@@H](O)[C@H]1O
- Activity: inactive
